Test results from ChEMBL document CHEMBL1275389, “In vivo characterization of a dual adenosine A2A/A1 receptor antagonist in animal models of Parkinson's disease” (J Med Chem, 2010).
Calls of active or inactive are those of the source. The rule behind the calls is not given here.

How the values were obtained:
Mus musculus [1] = test: Reversal of haloperidol-induced catalepsy in BALB/c mouse at 1 mg/kg, po administered 30 mins after haloperidol challenge measured for 60 seconds after 4 hrs; assay type: functional, organism-based; design: dose 1 mg/kg
How it was run: (§1)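 Fasted male BALB/c mice received haloperidol (1 mg/kg sc) and were then dosed orally with test compound (0, 1, 3 mg/kg in 0.5% methylcellulose), reference A2A antagonist (5 mg/kg) or vehicle. Bar catalepsy (max 60 s) was measured repeatedly at 15 min, 1 h, 2 h and 4 h after dosing. Mean ± SEM, n = 12; Dunnett's test.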

Mus musculus [2] = test: Reversal of haloperidol-induced catalepsy in po dosed BALB/c mouse administered 30 mins after haloperidol challenge measured for 60 seconds after 1 hr; assay type: functional
How it was run: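 Fasted male BALB/c mice (18-23 g) received haloperidol 1 mg/kg sc (in 0.3% tartaric acid/0.9% saline). Test compound was given orally in 0.5% methylcellulose (0.01-10 mg/kg) 30 min later. L-DOPA 300 mg/kg plus carbidopa 75 mg/kg served as positive control. Groups were randomized and testing was blind. At 1 h, forepaws were placed on a bar 3.5 cm high and time on the bar was recorded (max 60 s). n = 9-11; Dunnett's test.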

Mus musculus [3] = test: Reversal of haloperidol-induced catalepsy in BALB/c mouse at 3 mg/kg, po administered 30 mins after haloperidol challenge measured for 60 seconds after 4 hrs; assay type: functional, organism-based; design: dose 3 mg/kg; how it was run: as §1
Callithrix jacchus [4] = test: Inhibition of MPTP-induced motor disabilities in Callithrix jacchus at 12 mg/kg, po measured every 5 mins […]; assay type: functional, organism-based; design: dose 12 mg/kg
How it was run: (§2)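 MPTP-treated marmosets were dosed orally with vehicle, L-DOPA (12 mg/kg) or test compound (0.1/0.3, 1.0, 10, 50 mg/kg). Parkinsonian motor disability was scored out to 6 h. Eight animals per group. Analysis used a Friedman nonparametric repeated-measures ANOVA with Dunn's test.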

Callithrix jacchus [5] = test: Toxicity in Callithrix jacchus assessed as induction of dyskinesia at 12 mg/kg, po measured for 10 mins every 30 mins […]; assay type: organism-based; design: dose 12 mg/kg, route oral; conditions: marmoset, in vivo
How it was run: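 MPTP-treated marmosets received vehicle, L-DOPA (12 mg/kg po) or oral test compound (0.1, 1.0, 10, 50 mg/kg). Dyskinesias (involuntary movements) were scored out to 4 h. Eight animals per group. Analysis used a Friedman test followed by Dunn's comparison.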

[6] = Half life in cynomolgus monkey at 10 mg/kg, po; assay type: ADME, organism-based, Macaca fascicularis; design: dose 10 mg/kg, route oral; conditions: in vivo
How it was run: (§3)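 Fasted male and female cynomolgus monkeys received one oral dose of 10 mg/kg as a solution in 0.5% methylcellulose. For bioavailability, a separate iv dose of 1 mg/kg was given in 10% solutol. Serial blood was drawn by venipuncture. Plasma was acetonitrile-precipitated and measured by LC-MS/MS (LOQ 0.7-2 ng/mL). Noncompartmental analysis was applied to individual plasma concentrations.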

Adenosine receptor A1 = biological target: T1, Adenosine receptor A1 (Homo sapiens, UniProt P30542); test: Antagonist activity at adenosine A1 receptor; assay type: functional
T1 sequence (P30542 whole entry): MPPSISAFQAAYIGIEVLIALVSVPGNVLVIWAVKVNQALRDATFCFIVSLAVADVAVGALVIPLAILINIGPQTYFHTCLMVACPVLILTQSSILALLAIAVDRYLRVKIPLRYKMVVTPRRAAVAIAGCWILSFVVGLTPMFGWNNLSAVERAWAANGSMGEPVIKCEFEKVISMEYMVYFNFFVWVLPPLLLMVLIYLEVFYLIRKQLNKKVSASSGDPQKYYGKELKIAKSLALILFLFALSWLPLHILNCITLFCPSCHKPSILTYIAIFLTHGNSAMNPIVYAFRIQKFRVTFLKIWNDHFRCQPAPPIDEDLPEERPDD

[7] = Oral bioavailability in BALB/c mouse at 10 mg/kg; assay type: ADME, organism-based; conditions: in vivo
How it was run: (§4)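 Fasted male BALB/c mice received one oral dose of 10 mg/kg as a solution in 0.5% methylcellulose. For bioavailability, a separate iv dose of 2 mg/kg was given in 10% solutol. Discrete blood samples were taken by cardiac puncture from 3–4 animals per time point. Plasma was acetonitrile-precipitated and measured by LC-MS/MS (LOQ 0.7-2 ng/mL). Parameters came from noncompartmental analysis.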

Mus musculus [8] = test: Reversal of reserpine-induced akinesia in CF1 mouse at 1 mg/kg, po administered 18 hrs before reserpine challenge measured for 30 mins after 60 mins; assay type: functional, organism-based; design: dose 1 mg/kg; conditions: in the assay text read “18 hrs after reserpine challenge” for “18 hrs before reserpine challenge”
How it was run: (§5)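 Mice were pretreated with reserpine (0.6 mg/kg sc) 18 h before testing. They were dosed orally with test compound (0.10, 1.0, 10.0, 30.0 mg/kg) or vehicle. Locomotion was recorded 60 min after dosing as total distance traveled (cm) over a 30 min period. Mean ± SEM, n = 10-12 per group; Hochberg test versus reserpine + vehicle.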

Rattus norvegicus [9] = test: Reversal of haloperidol-induced catalepsy in po dosed Sprague-Dawley rat administered 30 mins after haloperidol challenge measured for 180 seconds after 1 hr; assay type: functional
How it was run: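 Sprague-Dawley rats received haloperidol (1 mg/kg sc). Oral test compound (0.01-30.0 mg/kg), L-DOPA/carbidopa (200:50 mg/kg) or vehicle followed, as in the mouse protocol. Time to descend from the bar was recorded (max 180 s). Mean ± SEM, n = 10-16 rats per group.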

[10] = Cmax in Sprague-Dawley rat plasma at 10 mg/kg, po; assay type: ADME, organism-based; design: dose 10 mg/kg, route oral
How it was run: as §4, with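 “Sprague-Dawley rats” for “BALB/c mice”, “orbital sinus” for “cardiac”, “rats” for “animals”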

Adenosine receptor A2a = Adenosine receptor A2a (Homo sapiens, UniProt P29274); test: Antagonist activity at adenosine A2A receptor; assay type: functional
Rattus norvegicus [11] = test: Reversal of haloperidol-induced catalepsy in Sprague-Dawley rat at 10 mg/kg, po administered 30 mins after haloperidol challenge measured for 180 seconds after 4 hrs; assay type: functional, organism-based; design: dose 10 mg/kg
How it was run: (§6)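 Haloperidol-treated rats (1 mg/kg sc) were dosed orally with test compound (0, 1, 10 mg/kg) or L-DOPA 200 mg/kg plus benserazide 50 mg/kg. Time to descend from the bar (max 180 s) was measured at 15 min, 1 h, 2 h and 4 h after dosing. n = 10 rats; Dunnett's test versus haloperidol + vehicle.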

Mus musculus [12] = test: Reversal of reserpine-induced akinesia in CF1 mouse at 10 mg/kg, po administered 18 hrs before reserpine challenge measured for 30 mins after 60 mins; assay type: functional, organism-based; design: dose 10 mg/kg; conditions: in the assay text read “18 hrs after reserpine challenge” for “18 hrs before reserpine challenge”; how it was run: as §5
Callithrix jacchus [13] = test: Inhibition of MPTP-induced motor disabilities in Callithrix jacchus at 50 mg/kg, po measured every 5 mins for 6 hrs; assay type: functional, organism-based; design: dose 50 mg/kg; how it was run: as §2
[14] = Oral bioavailability in cynomolgus monkey at 10 mg/kg; assay type: ADME, organism-based, Macaca fascicularis; conditions: in vivo; how it was run: as §3
[15] = Half life in Sprague-Dawley rat at 10 mg/kg, po; assay type: ADME, organism-based; design: dose 10 mg/kg, route oral; conditions: in vivo
How it was run: as §4, with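 “Sprague-Dawley rats” for “BALB/c mice”, “orbital sinus” for “cardiac”, “rats” for “animals”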

Mus musculus [16] = test: Reversal of reserpine-induced akinesia in CF1 mouse at 30 mg/kg, po administered 18 hrs after reserpine challenge measured for 30 mins after 60 mins
Rattus norvegicus [17] = test: Inhibition of 6-hydroxydopamine-induced rotational behavior in Sprague-Dawley rat at 0.1 to 10 mg/kg, po measured for 120 mins; assay type: functional; conditions: 2 h, dose mg/kg 0.1-10, read-out: MED
How it was run: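 Rats received 6-OHDA (12 μg) unilaterally into the medial forebrain bundle. Six weeks later they were dosed orally with test compound alone (0.1, 1.0, 3.0, 10 mg/kg). Rotation was tracked by an optical sensor tethered to an automated system, with one count per 360° turn. Readout was mean ± SEM total contralateral rotations over 2 h, n = 16 per group.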

Rattus norvegicus [18] = test: Potentiation of L-dopa-induced rotational behavior in unilaterally 6-hydroxydopamine-lesioned po dosed Sprague-Dawley rat pretreated 30 mins before L-dopa challenge measured for 120 mins in presence of carbidopa; assay type: functional, organism-based
How it was run: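 6-OHDA (12 μg) was microinjected unilaterally into the medial forebrain bundle. Six weeks later rats got L-DOPA (10 mg/kg po, with carbidopa 2.5 mg/kg sc) alone or together with oral test compound (0.1, 1.0, 3.0, 10 mg/kg). Contralateral 360° turns were counted by an optical sensor during the 2 h before and after L-DOPA. Mean ± SEM, n = 16 rats; Tukey's test versus L-DOPA + vehicle.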

[19] = Cmax in Sprague-Dawley rat brain at 10 mg/kg, po; assay type: ADME, organism-based; design: dose 10 mg/kg, route oral
How it was run: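 Tissue distribution study: fasted male Sprague-Dawley rats were given 10 mg/kg orally in 0.5% methylcellulose. Four rats per time point were euthanized to collect brain. Brains were weighed, homogenized in methanol, and the extract evaporated and reconstituted in mobile phase for LC-MS/MS.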

[20] = Cmax in BALB/c mouse plasma at 10 mg/kg, po; assay type: ADME, organism-based; design: dose 10 mg/kg, route oral; how it was run: as §4
Callithrix jacchus [21] = test: Inhibition of MPTP-induced motor disabilities in Callithrix jacchus at 10 mg/kg, po measured every 5 mins for 6 hrs; assay type: functional, organism-based; design: dose 10 mg/kg; how it was run: as §2
Mus musculus [22] = test: Reversal of reserpine-induced akinesia in po dosed CF1 mouse administered 18 hrs after reserpine challenge measured for 30 mins after 60 mins; conditions: read-out: MED
[23] = Cmax in cynomolgus monkey plasma at 10 mg/kg, po; assay type: ADME, organism-based, Macaca fascicularis; design: dose 10 mg/kg, route oral; how it was run: as §3
Callithrix jacchus [24] = test: Inhibition of MPTP-induced motor disabilities in Callithrix jacchus at 1 mg/kg, po measured every 5 mins […]; assay type: functional, organism-based; design: dose 1 mg/kg; how it was run: as §2
[25] = Half life in BALB/c mouse at 10 mg/kg, po; assay type: ADME, organism-based; design: dose 10 mg/kg, route oral; conditions: in vivo; how it was run: as §4
Rattus norvegicus [26] = test: Reversal of haloperidol-induced catalepsy in Sprague-Dawley rat at 1 mg/kg, po administered 30 mins after haloperidol challenge measured for 180 seconds after 4 hrs; assay type: functional, organism-based; design: dose 1 mg/kg; how it was run: as §6
[27] = Oral bioavailability in Sprague-Dawley rat at 10 mg/kg; assay type: ADME, organism-based; conditions: in vivo
How it was run: as §4, with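 “Sprague-Dawley rats” for “BALB/c mice”, “orbital sinus” for “cardiac”, “rats” for “animals”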

[28] = Ratio of drug level in brain to plasma in Sprague-Dawley rat at 10 mg/kg, po; assay type: ADME, organism-based; design: dose 10 mg/kg, route oral
How it was run: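 Fasted male Sprague-Dawley rats were given 10 mg/kg orally as a solution in 0.5% methylcellulose. At each time point four rats were euthanized for blood, plasma and brain. Brain was homogenized in methanol, and the extract was dried and reconstituted in mobile phase. Plasma was precipitated with acetonitrile. Both were quantified by LC-MS/MS.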

Adenosine receptor A2a, sequence (P29274 whole entry): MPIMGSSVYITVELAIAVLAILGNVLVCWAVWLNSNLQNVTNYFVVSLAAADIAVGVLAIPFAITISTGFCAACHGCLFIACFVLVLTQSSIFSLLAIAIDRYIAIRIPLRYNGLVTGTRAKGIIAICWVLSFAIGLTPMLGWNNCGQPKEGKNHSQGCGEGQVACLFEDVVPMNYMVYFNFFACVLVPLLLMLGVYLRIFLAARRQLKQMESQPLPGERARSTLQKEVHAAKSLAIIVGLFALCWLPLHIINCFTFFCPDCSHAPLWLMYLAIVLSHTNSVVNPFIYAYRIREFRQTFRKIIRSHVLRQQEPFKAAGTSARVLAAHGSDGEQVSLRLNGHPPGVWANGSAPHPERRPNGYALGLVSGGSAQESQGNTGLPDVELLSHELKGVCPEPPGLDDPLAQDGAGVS

## CCn1c(=O)c2c(nc(/C=C/c3ccc(OC)c(OC)c3)n2C)n(CC)c1=O [ISTRADEFYLLINE]
Mus musculus [1]
  Activity: Active
Mus musculus [2]
  MRC: 1 mg/kg
Mus musculus [2]; Mus musculus, BALB/c, po
  ED50: 0.14 mg/kg
Mus musculus [3]
  Activity: Active

## N[C@@H](Cc1ccc(O)c(O)c1)C(=O)O [LEVODOPA]
Callithrix jacchus [4]
  inhibition: Active
Callithrix jacchus [5]
  Activity: Toxic

## Cl.Cl.Nc1nc(-c2ccccc2)c2c(n1)-c1cc(CN3CCCC3)ccc1C2=O
[6]
  half-life: 3.2 h
Adenosine receptor A1
  Ki: 17 nM
[7]
  bioavailability: 100%
Mus musculus [8]
  Activity: Active
Rattus norvegicus [9]
  Activity: Dose-dependent effect
  ED50: 0.48 mg/kg
Rattus norvegicus [9]; read-out: MED
  minimal effective dose: 1 mg/kg
Mus musculus [1]
  Activity: Active
[10]
  Cmax: 1260 nM
Adenosine receptor A2a
  Ki: 4.1 nM
Rattus norvegicus [11]
  Activity: Active
Mus musculus [12]
  Activity: Active
Callithrix jacchus [13]
  Activity: Active
[14]
  bioavailability: 39%
[15]
  half-life: 1.6 h
Mus musculus [2]
  Activity: Dose-dependent effect
Mus musculus [2]; Mus musculus, BALB/c, po
  ED50: 0.17 mg/kg
Mus musculus [2]; Mus musculus, BALB/c, po, read-out: MED
  minimal effective dose: 1 mg/kg
Mus musculus [16]
  Activity: Active
Rattus norvegicus [17]
  minimal effective dose: 1 mg/kg
Rattus norvegicus [18]
  Activity: Dose-dependent effect
[19]
  Cmax: 3550 nM
[20]
  Cmax: 655 nM
Callithrix jacchus [21]
  Activity: Active
Mus musculus [22]
  minimal effective dose: 1 mg/kg
[23]
  Cmax: 626 nM
Callithrix jacchus [24]
  Activity: Active
[25]
  half-life: 0.8 h
Rattus norvegicus [26]
  Activity: Active
[27]
  bioavailability: 64%
[28]
  Kp: 3
Mus musculus [3]
  Activity: Active
